# Results reported in ChEMBL document CHEMBL5360562 (Eur J Med Chem, 2023).
# Tests used:
# Acinetobacter baumannii [1] = experiment: Antibacterial activity against Acinetobacter baumannii AB5075 assessed as reduction in bacterial growth incubated for 16 hrs by broth microdilution method; type: functional
# Acinetobacter baumannii [2] = experiment: Potentiation of Clarithromycin antibacterial activity against Acinetobacter baumannii AB5075 assessed as clarithromycin MIC at 30 uM incubated for 16 hrs by broth microdilution method; type: functional
# Acinetobacter baumannii [3] = experiment: Potentiation of Clarithromycin antibacterial activity against Acinetobacter baumannii AB5075 assessed as clarithromycin MIC at 7.5 uM incubated for 16 hrs by broth microdilution method; type: functional
# Acinetobacter baumannii [4] = experiment: Potentiation of Clarithromycin antibacterial activity against Acinetobacter baumannii AB5075 assessed as clarithromycin MIC at 5 uM incubated for 16 hrs by broth microdilution method; type: functional
# Acinetobacter baumannii [5] = experiment: Potentiation of Clarithromycin antibacterial activity against Acinetobacter baumannii AB5075 assessed as fold reduction in clarithromycin MIC at 30 uM incubated for 16 hrs by broth microdilution method; type: functional
# In short: (§1)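 Checkerboard-style potentiation by broth microdilution. 6 h day cultures in CAMHB diluted to 5×10^5 CFU/mL. Adjuvant added from 10 mM DMSO stock at fixed concentration throughout. […] Controls: antibiotic alone, adjuvant alone, media only. Incubated stationary at 37 °C for 16 h. MIC is lowest concentration with no visible growth; fold reduction taken against the antibiotic-alone lane.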
# Acinetobacter baumannii [6] = experiment: Potentiation of Clarithromycin antibacterial activity against Acinetobacter baumannii AB5075 assessed as fold reduction in clarithromycin MIC at 7.5 uM incubated for 16 hrs by broth microdilution method; type: functional; in short: as §1
# Acinetobacter baumannii [7] = experiment: Potentiation of Clarithromycin antibacterial activity against Acinetobacter baumannii AB5075 assessed as reduction in clarithromycin MIC at 20 uM incubated for 16 hrs by broth microdilution method; type: functional; conditions: for MIC: Acinetobacter baumannii, AB5075
# Acinetobacter baumannii [8] = experiment: Potentiation of Clarithromycin antibacterial activity against Acinetobacter baumannii AB5075 assessed as clarithromycin MIC at 10 uM incubated for 16 hrs by broth microdilution method; type: functional
# Acinetobacter baumannii [9] = experiment: Potentiation of Clarithromycin antibacterial activity against Acinetobacter baumannii AB5075 assessed as fold reduction in clarithromycin MIC at 10 uM incubated for 16 hrs by broth microdilution method; type: functional; in short: as §1
# [10] = Antiproliferative against human HepG2 cells assessed as reduction in cell viability incubated for 24 hrs by XTT assay; type: toxicity, cell-based
# [11] = Therapeutic index, ratio of IC50 for antiproliferative against human HepG2 cells assessed as reduction in cell viability to MIC for potentiation of Clarithromycin antibacterial activity against Acinetobacter baumannii […] assessed as clarithromycin MIC; type: toxicity, cell-based; conditions: read-out: TI
# Acinetobacter baumannii [12] = experiment: Potentiation of Clarithromycin antibacterial activity against Acinetobacter baumannii AB967 assessed as clarithromycin MIC at 10 uM incubated for 16 hrs by broth microdilution method; type: functional
# Acinetobacter baumannii [13] = experiment: Potentiation of Clarithromycin antibacterial activity against Acinetobacter baumannii AB3560 assessed as clarithromycin MIC at 10 uM incubated for 16 hrs by broth microdilution method; type: functional
# Acinetobacter baumannii [14] = experiment: Potentiation of Clarithromycin antibacterial activity against Acinetobacter baumannii AB3785 assessed as clarithromycin MIC at 10 uM incubated for 16 hrs by broth microdilution method; type: functional
# Acinetobacter baumannii [15] = experiment: Potentiation of Clarithromycin antibacterial activity against Acinetobacter baumannii AB4498 assessed as clarithromycin MIC at 10 uM incubated for 16 hrs by broth microdilution method; type: functional
# Acinetobacter baumannii [16] = experiment: Potentiation of Clarithromycin antibacterial activity against Acinetobacter baumannii AB5674 assessed as clarithromycin MIC at 10 uM incubated for 16 hrs by broth microdilution method; type: functional
# Acinetobacter baumannii [17] = experiment: Potentiation of Clarithromycin antibacterial activity against Acinetobacter baumannii AB5711 assessed as clarithromycin MIC at 10 uM incubated for 16 hrs by broth microdilution method; type: functional
# Acinetobacter baumannii [18] = experiment: Potentiation of Azithromycin antibacterial activity against Acinetobacter baumannii AB5075 assessed as azithromycin MIC at 30 uM incubated for 16 hrs by broth microdilution method; type: functional
# Acinetobacter baumannii [19] = experiment: Potentiation of Azithromycin antibacterial activity against Acinetobacter baumannii AB5075 assessed as azithromycin MIC at 20 uM incubated for 16 hrs by broth microdilution method; type: functional
# Acinetobacter baumannii [20] = experiment: Potentiation of Azithromycin antibacterial activity against Acinetobacter baumannii AB5075 assessed as azithromycin MIC at 10 uM incubated for 16 hrs by broth microdilution method; type: functional
# Acinetobacter baumannii [21] = experiment: Potentiation of Azithromycin antibacterial activity against Acinetobacter baumannii AB5075 assessed as azithromycin MIC at 7.5 uM incubated for 16 hrs by broth microdilution method; type: functional
# Acinetobacter baumannii [22] = experiment: Potentiation of erythromycin antibacterial activity against Acinetobacter baumannii AB5075 assessed as erythromycin MIC at 30 uM incubated for 16 hrs by broth microdilution method; type: functional
# Acinetobacter baumannii [23] = experiment: Potentiation of erythromycin antibacterial activity against Acinetobacter baumannii AB5075 assessed as erythromycin MIC at 20 uM incubated for 16 hrs by broth microdilution method; type: functional
# Acinetobacter baumannii [24] = experiment: Potentiation of erythromycin antibacterial activity against Acinetobacter baumannii AB5075 assessed as erythromycin MIC at 10 uM incubated for 16 hrs by broth microdilution method; type: functional
# Acinetobacter baumannii [25] = experiment: Potentiation of erythromycin antibacterial activity against Acinetobacter baumannii AB5075 assessed as erythromycin MIC at 7.5 uM incubated for 16 hrs by broth microdilution method; type: functional
# Acinetobacter baumannii [26] = experiment: Potentiation of rifampicin antibacterial activity against Acinetobacter baumannii AB5075 assessed as rifampicin MIC at 30 uM incubated for 16 hrs by broth microdilution method; type: functional
# Acinetobacter baumannii [27] = experiment: Potentiation of rifampicin antibacterial activity against Acinetobacter baumannii AB5075 assessed as rifampicin MIC at 20 uM incubated for 16 hrs by broth microdilution method; type: functional
# Acinetobacter baumannii [28] = experiment: Potentiation of rifampicin antibacterial activity against Acinetobacter baumannii AB5075 assessed as rifampicin MIC at 10 uM incubated for 16 hrs by broth microdilution method; type: functional
# Acinetobacter baumannii [29] = experiment: Potentiation of rifampicin antibacterial activity against Acinetobacter baumannii AB5075 assessed as fold reduction in rifampicin MIC at 10 uM incubated for 16 hrs by broth microdilution method; type: functional
# [30] = Stability of compound in human plasma assessed as parent compound remaining measured at 4 hrs; type: ADME, cell-free
# In short: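 Compound at 20 μM final in human plasma (from 10 mM DMSO stock), 37 °C; aliquots at 0, 30, 60, 120, 240 min quenched in internal standard in 1:1 ACN/MeOH, centrifuged, supernatant analysed by UPLC-MRM. Peak-area ratio to internal standard expressed as % parent remaining relative to 0 min; half-life calculated.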
# [31] = Metabolic stability in human liver microsomes assessed as parent compound remaining in presence of NADPH measured at 1 hr by UV-UPLC analysis; type: ADME, Microsome
# Acinetobacter baumannii [32] = experiment: Potentiation of Clarithromycin antibacterial activity against Acinetobacter baumannii AB5075 assessed as clarithromycin MIC at 2.5 uM incubated for 16 hrs by broth microdilution method; type: functional
# Acinetobacter baumannii [33] = experiment: Potentiation of Clarithromycin antibacterial activity against Acinetobacter baumannii AB5075 assessed as fold reduction in clarithromycin MIC at 5 uM incubated for 16 hrs by broth microdilution method; type: functional; in short: as §1
# Acinetobacter baumannii [34] = experiment: Potentiation of rifampicin antibacterial activity against Acinetobacter baumannii AB5075 assessed as rifampicin MIC at 7.5 uM incubated for 16 hrs by broth microdilution method; type: functional
# In short: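 A. baumannii AB5075 6 h day cultures in CAMHB subcultured to 5×10^5 CFU/mL; adjuvant added from 10 mM DMSO stock at fixed concentration, then rifampicin (DMSO) twofold serially diluted in adjuvant-containing broth. Antibiotic-alone and adjuvant-alone control lanes.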
structure (smiles),measurement,setting,value
Cl.Cl.Nc1nc(-c2ccc(NC(=O)Nc3ccc(-c4c[nH]c(N)n4)c(F)c3)cc2F)c[nH]1,MIC,Acinetobacter baumannii [1],> 200 µM
same,MIC,Acinetobacter baumannii [2],≤ 0.062 µg/mL
same,MIC,Acinetobacter baumannii [3],0.5 µg/mL
same,MIC,Acinetobacter baumannii [4],2 µg/mL
same,fold change (FC),Acinetobacter baumannii [5],>=512
same,fold change (FC),Acinetobacter baumannii [6],64
same,MIC,Acinetobacter baumannii [7],≤ 0.062 µg/mL
same,MIC,Acinetobacter baumannii [8],0.125 µg/mL
same,fold change (FC),Acinetobacter baumannii [9],256
same,IC50 at 24 h,[10],127 µg/mL
same,selectivity ratio,[11],52.9
same,MIC,Acinetobacter baumannii [12],0.25 µg/mL
same,MIC,Acinetobacter baumannii [13],0.5 µg/mL
same,MIC,Acinetobacter baumannii [14],1 µg/mL
same,MIC,Acinetobacter baumannii [15],1 µg/mL
same,MIC,Acinetobacter baumannii [16],0.5 µg/mL
same,MIC,Acinetobacter baumannii [17],1 µg/mL
same,MIC,Acinetobacter baumannii [18],0.5 µg/mL
same,MIC,Acinetobacter baumannii [19],1 µg/mL
same,MIC,Acinetobacter baumannii [20],2 µg/mL
same,MIC,Acinetobacter baumannii [21],16 µg/mL
same,MIC,Acinetobacter baumannii [22],0.125 µg/mL
same,MIC,Acinetobacter baumannii [23],0.5 µg/mL
same,MIC,Acinetobacter baumannii [24],1 µg/mL
same,MIC,Acinetobacter baumannii [25],8 µg/mL
same,MIC,Acinetobacter baumannii [26],0.125 µg/mL
same,MIC,Acinetobacter baumannii [27],0.25 µg/mL
same,MIC,Acinetobacter baumannii [28],1 µg/mL
same,fold change (FC),Acinetobacter baumannii [29],4
same,Stability,[30],83%
same,Stability,[31],82%
Cl.Cl.Nc1nc(-c2cc(F)cc(NC(=O)Nc3ccc(-c4c[nH]c(N)n4)c(F)c3)c2)c[nH]1,MIC,Acinetobacter baumannii [1],> 200 µM
same,MIC,Acinetobacter baumannii [2],≤ 0.062 µg/mL
same,MIC,Acinetobacter baumannii [3],0.25 µg/mL
same,MIC,Acinetobacter baumannii [4],1 µg/mL
same,fold change (FC),Acinetobacter baumannii [5],>=512
same,fold change (FC),Acinetobacter baumannii [6],128
same,fold change (FC),Acinetobacter baumannii [7],256
same,MIC,Acinetobacter baumannii [7],0.125 µg/mL
same,MIC,Acinetobacter baumannii [32],32 µg/mL
Cl.Cl.Nc1nc(-c2ccc(NC(=O)Nc3ccc(F)c(-c4c[nH]c(N)n4)c3)cc2F)c[nH]1,MIC,Acinetobacter baumannii [1],> 200 µM
same,MIC,Acinetobacter baumannii [2],0.5 µg/mL
same,fold change (FC),Acinetobacter baumannii [5],64
same,fold change (FC),Acinetobacter baumannii [7],8
same,MIC,Acinetobacter baumannii [7],4 µg/mL
Cc1cc(-c2c[nH]c(N)n2)ccc1NC(=O)Nc1ccc(-c2c[nH]c(N)n2)cc1C.Cl.Cl,MIC,Acinetobacter baumannii [1],> 200 µM
same,MIC,Acinetobacter baumannii [2],32 µg/mL
same,fold change (FC),Acinetobacter baumannii [5],1
Cl.Cl.Nc1nc(-c2cccc(NC(=O)Nc3cc(F)cc(-c4c[nH]c(N)n4)c3)c2)c[nH]1,MIC,Acinetobacter baumannii [1],> 200 µM
same,MIC,Acinetobacter baumannii [2],≤ 0.062 µg/mL
same,MIC,Acinetobacter baumannii [3],1 µg/mL
same,MIC,Acinetobacter baumannii [4],16 µg/mL
same,fold change (FC),Acinetobacter baumannii [5],>=512
same,fold change (FC),Acinetobacter baumannii [6],32
same,fold change (FC),Acinetobacter baumannii [33],2
same,fold change (FC),Acinetobacter baumannii [7],>=512
same,MIC,Acinetobacter baumannii [7],≤ 0.062 µg/mL
same,MIC,Acinetobacter baumannii [8],0.5 µg/mL
same,fold change (FC),Acinetobacter baumannii [9],64
Cl.Cl.Nc1nc(-c2ccc(NC(=O)Nc3ccc(-c4c[nH]c(N)n4)c(F)c3)cc2)c[nH]1,MIC,Acinetobacter baumannii [1],> 200 µM
same,MIC,Acinetobacter baumannii [2],≤ 0.062 µg/mL
same,MIC,Acinetobacter baumannii [3],2 µg/mL
same,fold change (FC),Acinetobacter baumannii [5],>=512
same,fold change (FC),Acinetobacter baumannii [6],16
same,fold change (FC),Acinetobacter baumannii [7],64
same,MIC,Acinetobacter baumannii [7],0.5 µg/mL
same,MIC,Acinetobacter baumannii [8],1 µg/mL
same,fold change (FC),Acinetobacter baumannii [9],32
Nc1nc(-c2cccc(NC(=O)Nc3cccc(-c4c[nH]c(N)n4)c3)c2)c[nH]1,MIC,Acinetobacter baumannii [1],200 µM
same,MIC,Acinetobacter baumannii [2],≤ 0.062 µg/mL
same,MIC,Acinetobacter baumannii [3],1 µg/mL
same,MIC,Acinetobacter baumannii [4],4 µg/mL
same,fold change (FC),Acinetobacter baumannii [5],>=512
same,fold change (FC),Acinetobacter baumannii [6],32
same,fold change (FC),Acinetobacter baumannii [33],8
same,MIC,Acinetobacter baumannii [8],0.5 µg/mL
same,fold change (FC),Acinetobacter baumannii [9],64
same,IC50 at 24 h,[10],380 µg/mL
same,selectivity ratio,[11],113
same,MIC,Acinetobacter baumannii [18],0.5 µg/mL
same,MIC,Acinetobacter baumannii [19],0.5 µg/mL
same,MIC,Acinetobacter baumannii [20],4 µg/mL
same,MIC,Acinetobacter baumannii [22],0.25 µg/mL
same,MIC,Acinetobacter baumannii [23],0.5 µg/mL
same,MIC,Acinetobacter baumannii [24],4 µg/mL
same,MIC,Acinetobacter baumannii [26],0.003 µg/mL
same,MIC,Acinetobacter baumannii [27],0.015 µg/mL
same,MIC,Acinetobacter baumannii [28],0.125 µg/mL
same,MIC,Acinetobacter baumannii [34],1 µg/mL
same,Stability,[30],88%
same,Stability,[31],93%
Cl.Cl.Nc1nc(-c2cc(NC(=O)Nc3ccc(F)c(-c4c[nH]c(N)n4)c3)ccc2F)c[nH]1,MIC,Acinetobacter baumannii [1],> 200 µM
same,MIC,Acinetobacter baumannii [2],0.125 µg/mL
same,MIC,Acinetobacter baumannii [3],1 µg/mL
same,MIC,Acinetobacter baumannii [4],2 µg/mL
same,fold change (FC),Acinetobacter baumannii [5],256
same,fold change (FC),Acinetobacter baumannii [6],32
same,fold change (FC),Acinetobacter baumannii [33],16
same,fold change (FC),Acinetobacter baumannii [7],128
same,MIC,Acinetobacter baumannii [7],0.25 µg/mL
same,MIC,Acinetobacter baumannii [8],0.5 µg/mL
same,fold change (FC),Acinetobacter baumannii [9],64
